The target of data set [1] is T1, ATP-dependent translocase ABCB1 (Homo sapiens, UniProt P08183). As to the kind of experiment: Inhibition of MDR1 (unknown origin) expressed in MDCK cells assessed as reduction in calcein-AM efflux preincubated for 30 mins followed by calcein-AM addition measured after 30 mins by spectrofluorimetric method. Type of data set: cell-based.
The subject of data set [2] is MDCK. The data set can be described thus: Cytotoxicity against MDCK cells expressing MDR1 assessed as reduction in cell viability at 10 uM after 72 hrs by MTT assay. Type of data set: ADME, cell-based, Canis lupus familiaris. Particulars: dog; call rule not given here. Summed up:
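MDCK-MDR1 cells (DMEM high glucose, 10% FBS, 37 °C, 5% CO2) were seeded at 10,000/well. Compound was added at 0.1, 1 and 10 µM the next day. On day 3 the medium was replaced with compound alone, and the 72 h run ended with MTT (0.5 mg/mL, 3 h, 37 °C). Formazan was dissolved in DMSO and read at 570/630 nm. Viability is % of untreated control with solvent controls, from 2-3 independent experiments in triplicate.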

For data set [3], the target named is T1, ATP-dependent translocase ABCB1. The data set can be described thus: Inhibition of MDR1 (unknown origin) expressed in MDCK cells assessed as potentiation of doxorubicin-induced cytotoxicity preincubated for 24 hrs followed by doxorubicin addition measured after 72 hrs by MTT assay. Type of data set: cell-based. Summed up:
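MDCK-MDR1 cells were seeded at 10,000/well, and compound was added at 0.1, 1 and 10 µM on day 2. On day 3 the medium was replaced with compound plus 10 µM doxorubicin. The 72 h run ended with MTT (0.5 mg/mL, 3 h, 37 °C) and DMSO solubilization, read at 570/630 nm. Growth is % of drug-free control, compared against doxorubicin alone by one-way ANOVA with Bonferroni post-hoc.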
A general note: Tetrazolium assays rely on reduction of a dye to a coloured formazan, in cell work by metabolically active cells.

The values that follow come from ChEMBL document CHEMBL4325869, “1,2,3,4-Tetrahydroisoquinoline/2H-chromen-2-one conjugates as nanomolar P-glycoprotein inhibitors: Molecular determinants for affinity and selectivity over multidrug resistance associated protein 1” (Eur J Med Chem, 2019).

T1 sequence (P08183 whole entry): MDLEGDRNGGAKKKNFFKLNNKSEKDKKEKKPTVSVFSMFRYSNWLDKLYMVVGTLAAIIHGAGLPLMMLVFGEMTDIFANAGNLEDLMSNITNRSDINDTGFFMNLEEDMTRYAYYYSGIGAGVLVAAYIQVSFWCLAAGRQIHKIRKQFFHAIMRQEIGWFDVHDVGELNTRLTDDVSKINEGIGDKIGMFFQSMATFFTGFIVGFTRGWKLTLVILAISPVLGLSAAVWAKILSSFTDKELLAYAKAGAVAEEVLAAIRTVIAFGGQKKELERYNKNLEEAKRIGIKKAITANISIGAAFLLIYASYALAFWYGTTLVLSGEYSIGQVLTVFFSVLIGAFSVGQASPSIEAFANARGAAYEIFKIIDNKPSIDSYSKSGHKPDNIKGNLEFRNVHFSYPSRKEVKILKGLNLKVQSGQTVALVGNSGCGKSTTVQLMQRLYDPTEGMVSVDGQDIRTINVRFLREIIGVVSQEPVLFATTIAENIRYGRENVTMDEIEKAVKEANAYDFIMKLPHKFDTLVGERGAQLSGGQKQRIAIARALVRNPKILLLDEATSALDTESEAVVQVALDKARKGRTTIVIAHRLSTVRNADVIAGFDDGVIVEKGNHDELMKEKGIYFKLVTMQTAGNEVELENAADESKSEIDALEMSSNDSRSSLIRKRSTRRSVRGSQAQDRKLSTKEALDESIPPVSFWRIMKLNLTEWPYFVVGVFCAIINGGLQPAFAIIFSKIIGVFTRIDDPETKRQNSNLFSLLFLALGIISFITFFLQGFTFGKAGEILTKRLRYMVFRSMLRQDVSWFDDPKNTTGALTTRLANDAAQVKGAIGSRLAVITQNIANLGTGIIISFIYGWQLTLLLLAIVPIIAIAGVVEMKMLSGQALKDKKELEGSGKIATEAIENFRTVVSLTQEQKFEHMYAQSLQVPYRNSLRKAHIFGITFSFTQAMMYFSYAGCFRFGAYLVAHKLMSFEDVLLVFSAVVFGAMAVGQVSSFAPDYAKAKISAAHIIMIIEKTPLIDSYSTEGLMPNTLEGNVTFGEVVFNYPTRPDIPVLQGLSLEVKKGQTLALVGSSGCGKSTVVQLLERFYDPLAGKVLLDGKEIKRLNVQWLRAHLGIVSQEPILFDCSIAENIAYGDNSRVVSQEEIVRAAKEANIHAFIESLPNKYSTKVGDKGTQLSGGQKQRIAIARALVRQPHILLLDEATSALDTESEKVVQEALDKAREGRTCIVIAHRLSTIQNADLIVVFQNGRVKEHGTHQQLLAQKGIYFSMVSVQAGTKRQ

`COc1cc2c(cc1OC)CN(CC/C=C1\CCCc3c(OC)cccc31)CC2`: the IC50 (usually the midpoint of a concentration-inhibition curve) in data set [1] was 1200 nM. Still for that read-out and setting: with `Cc1c(C)c2ccc(OCCN3CCc4ccccc4C3)cc2oc1=O` the figure was 15000 nM; with `COc1cc2c(cc1OC)CN(CCOc1ccc3c(C)c(C)c(=O)oc3c1)CC2`, 380 nM. Regarding `COc1cc2c(cc1OC)CN(Cc1ccc(COc3ccc4c(C)c(C)c(=O)oc4c3)cc1)CC2`, the half-maximal inhibitory concentration (IC50) in data set [1] is 190 nM.

In the case of `COc1cc2c(cc1OC)CN(CCCCOc1ccc3cc(-c4ccccc4)c(=O)oc3c1)CC2`, in data set [1], the IC50 is 410 nM. Same read-out and setting: with `COc1cc2c(cc1OC)CN(CCCCCOc1ccc3c(c1)oc(=O)c1ccccc13)CC2` the figure was 330 nM. Take `COc1cc2c(cc1OC)CN(CCc1ccc(COc3ccc4c(C)c(C)c(=O)oc4c3)cc1)CC2`: the IC50 in data set [1] was 190 nM. Besides, the Activity result in data set [2] was “Non-Toxic”. Also, the “inhibition (INH)” value in data set [3] is recorded as “Dose-dependent effect”. As to `COc1cc2c(cc1OC)CN(CCCCCCOc1ccc3c(C)c(C)c(=O)oc3c1)CC2`, the IC50 in data set [1] is 220 nM. Regarding `COc1cc2c(cc1OC)CN(CCCCCOc1ccc3c(C)c(Cl)c(=O)oc3c1)CC2`, in data set [1], the IC50 was 460 nM.

For `COc1cc2c(cc1OC)CN(Cc1cccc(COc3ccc4c(C)c(C)c(=O)oc4c3)c1)CC2`, the IC50 in data set [1] was 160 nM. With `COc1cc2c(cc1OC)CN(CCCCCOc1ccc3c(C)c(Br)c(=O)oc3c1)CC2`, in data set [1], the IC50 was 280 nM. In addition, the Activity result in data set [2] was “Non-Toxic”. In data set [3], the “inhibition (INH)” value is “Dose-dependent effect”.

`Cc1c(C)c2ccc(OCCCCN3CCc4ccccc4C3)cc2oc1=O`: in data set [1], the 50% inhibitory concentration (IC50) was 910 nM. The same measure, in the same setting: with `COc1cc2c(cc1OC)CN(CCCCOc1ccc3c(C)c(C)c(=O)oc3c1)CC2` the figure was 150 nM. Regarding `Cc1c(C)c2ccc(OCCCCCN3CCc4ccccc4C3)cc2oc1=O`, in data set [1], the half-maximal inhibitory concentration (IC50) was 550 nM. In addition, in data set [2], the Activity result was “Non-Toxic”. Further, in data set [3], the “inhibition (INH)” value was “Dose-dependent effect”. Consider `COc1cc2c(cc1OC)CN(Cc1ccccc1COc1ccc3c(C)c(C)c(=O)oc3c1)CC2`, for which the IC50 in data set [1] was 160 nM. With `COc1cc2c(cc1OC)CN(Cc1cccc(COc3ccc4ccc(=O)oc4c3)c1)CC2`, in data set [1], the IC50 is 770 nM.

Turning to `COc1cc2c(cc1OC)CN(C/C=C/COc1ccc3c(C)c(C)c(=O)oc3c1)CC2`, in data set [1], the IC50 is 1000 nM.

Take `COc1cc2c(cc1OC)CN(CCCCOc1ccc3c(C)c(Cl)c(=O)oc3c1)CC2`: in data set [1], the concentration for half-maximal inhibition (IC50) was 560 nM.

`COc1cc2c(cc1OC)CN(CCCCCOc1ccc3cc(-c4ccccc4)c(=O)oc3c1)CC2`: in data set [1], the IC50 was 390 nM. Besides, the Activity entry in data set [2] is on record as “Non-Toxic”. In data set [3], the “inhibition (INH)” value was “Dose-dependent effect”.

`COc1cc2c(cc1OC)CN(CCCOc1ccc3c(C)c(C)c(=O)oc3c1)CC2`: the IC50 in data set [1] is 190 nM.

Regarding `COc1cc2c(cc1OC)CN(CCCCCOc1ccc3c(C)c(-c4ccccc4)c(=O)oc3c1)CC2`, the IC50 in data set [1] was 220 nM. Moreover, the Activity result in data set [2] is on record as “Non-Toxic”. In data set [3], the “inhibition (INH)” value is given as “Dose-dependent effect”. Consider `Cc1c(C)c2ccc(OCCCN3CCc4ccccc4C3)cc2oc1=O`, for which the IC50 in data set [1] was 2700 nM.

With `COc1cc2c(cc1OC)CN(CCCCCOc1ccc3c(C)c(C)c(=O)oc3c1)CC2`, in data set [1], the IC50 is 70 nM. Besides, the Activity result in data set [2] is listed as “Non-Toxic”. In data set [3], the “inhibition (INH)” value was “Dose-dependent effect”.
